Measured values reported in the EternaBench riboswitch data.

Key:
[1] = test system: MS2 coat protein; experiment: apparent Kd, MS2 coat protein; higher = weaker binding; RNA-MaP array; theophylline 2 mM where present
Outline: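 The apparent Kd is reported as the median of filtered per-cluster binding-curve fits. To get these curves, designs transcribed by stalled E. coli RNA polymerase on Illumina sequencing-chip clusters were titrated with SNAP-549-labelled MS2 coat protein from 0.7 or 1.5 nM, doubling to 3 µM. Titrations were run without and then with constant ligand in 100 mM Tris-HCl pH 7.5, 80 mM KCl, 4 mM MgCl2, BSA, DTT, yeast tRNA and Tween-20, and green signal was normalised to red-channel RNA signal and control-cluster median Fmax.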

[2] = test system: MS2 coat protein; experiment: apparent Kd, MS2 coat protein; higher = weaker binding; RNA-MaP array
Outline: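 With or without input ligand, designed RNAs transcribed on an Illumina sequencing chip from sequenced DNA templates were incubated at room temperature with fluorescently labeled MS2 coat protein at 1.5 nM to 3 μM. The buffer was Tris-HCl pH 7.5 with KCl, MgCl2, BSA, DTT, tRNA and Tween20, and incubation ran 0.8–1.5 h at the lowest and 10–20 min at the highest concentrations. Apparent Kd is reported as the median of fits to binding curves from individual clusters. Designs measured on fewer than 10 clusters are not included.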

[3] = designed as: ON switch for theophylline, no ligand
[4] = ligand present: theophylline, designed as: ON switch for theophylline
[5] = designed as: OFF switch for theophylline, no ligand
[6] = ligand present: theophylline, designed as: OFF switch for theophylline
[7] = designed as: ON switch for flavin mononucleotide, no ligand
[8] = ligand present: flavin mononucleotide, designed as: ON switch for flavin mononucleotide
[9] = designed as: OFF switch for flavin mononucleotide, no ligand
[10] = ligand present: flavin mononucleotide, designed as: OFF switch for flavin mononucleotide

Sequence: CAGGUGCAGUCAGAUACCAGAUCUGCACAUGAGGAUCACCCAUGUGUAAUGAGUUCAAAGAUCCCUUGGCAGCUGUGUGAUCCGA
- apparent Kd [1, 3]: 165 nM
- apparent Kd [1, 4]: 193 nM

Sequence: AGUACACGAACGGAUACCAGCCGGACAUGAGGAUCACCCAUGUCCUACCUCUGUUCGGUUGGCCCUUGGCAGCCGUUCGUGUACA
- apparent Kd [1, 3]: 117 nM
- apparent Kd [1, 4]: 88.3 nM

Sequence: ACGAACGAUAGUGAUACCAGACGUACAUGAGGAUCACCCAUGUUUUGGGUAAGGUUAAUAGUCCCUUGGCAGCACUUUAAGUUCG
- apparent Kd [1, 5]: 58.7 nM
- apparent Kd [1, 6]: 398 nM

Sequence: UCGUGUGUUUCGGAUACCAGUGAAAUCGAUACAUGAGGAUCACCCAUGUGAGAGGAUGUACACCCUUGGCAGCUGGCUGUUGCGG
- apparent Kd [1, 3]: 42.4 nM
- apparent Kd [1, 4]: 42.6 nM

Sequence: ACAUGAGGAUCACCCAUGUCAAGGCACGAUACCAGCUGAUCCCGUGGCCCUUGGCAGCGUCACGUUUGGUCCCGCGGAUGACACG
- apparent Kd [1, 3]: 89 nM
- apparent Kd [1, 4]: 95.8 nM

Sequence: AUCGUACCUGAUGAUACCAGCAUGUGCUCGUAACAUGAGGAUCACCCAUGUGAUCAGUAAUGCCCUUGGCAGCAUGAUCGGUACA
- apparent Kd [1, 3]: 57.9 nM
- apparent Kd [1, 4]: 14.3 nM

Sequence: UGAACAUGAGGAUCACCCAUGUAGUCAGAUACCAGACACUGCAUGGUCCCUUGGCAGCUGAAGAGCGUUUGCCAAAUAACGUUCA
- apparent Kd [1, 3]: 162 nM
- apparent Kd [1, 4]: 567 nM

Sequence: CGAUACGUAACUGAUACCAGUGUACUGACAUGAGGAUCACCCAUGUUGGGUUUUGUUGUACACCCUUGGCAGCAGAAUCGUAUCG
- apparent Kd [1, 5]: 67.5 nM
- apparent Kd [1, 6]: 96.1 nM

Sequence: AGACAUGAGGAUCACCCAUGUAGUAUGGAUACCAGAUCCAGAUUUAUCCCUUGGCAGCUGUGGUACAGUGAUGGAUUGCUCCUAG
- apparent Kd [1, 5]: 31 nM
- apparent Kd [1, 6]: 40.8 nM

Sequence: AACAUGAGGAUCACCCAUGUAUUGGGUGAUACCAGCCUGAAUAAUGGCCCUUGGCAGCACCACGCUAACUUUAUGUCUGCGAACC
- apparent Kd [1, 3]: 92.2 nM
- apparent Kd [1, 4]: 162 nM

Sequence: AUCGUACCUGAAGAUACCAGCAUGUGAUCAUAACAUGAGGAUCACCCAUGUAAUCAGUGAUGCCCUUGGCAGCUUGAUCGGUACA
- apparent Kd [1, 3]: 40.8 nM
- apparent Kd [1, 4]: 19.2 nM

Sequence: UAUAUAUAAAUUGAUACCAGCGAGAAAACAUGAGGAUCACCCAUGUUCGCCCAUGUUAAGCGCCCUUGGCAGCAAUAUUAUUAUU
- apparent Kd [1, 5]: 24.5 nM
- apparent Kd [1, 6]: 73 nM

Sequence: GUUAUGGACCUGGAUACCAGCUGGUACAAGGGCGGUCUACAUGAGGAUCACCCAUGUGUCAGCCCUUGGCAGCCAGCAACCCACU
- apparent Kd [1, 5]: 9.88 nM
- apparent Kd [1, 6]: 11.4 nM

Sequence: UAGUAAACCGCAGGAUAUCCAACUUGGGCACCAGGAGAAGGGCGAUUAACAUGAGGAUCACCCAUGUAUUCGGAGAGCUUACCU
- apparent Kd [2, 7]: 10.4 nM
- apparent Kd [2, 8]: 9.18 nM

Sequence: AGUACAAUAUUAGGAUAUUGACAAAACAUGAGGAUCACCCAUGUAAGGCAAGUGCAAGGGAGAGUCAAGAAGGAAAACUGAGUU
- apparent Kd [2, 7]: 38.4 nM
- apparent Kd [2, 8]: 30 nM

Sequence: GUGUUACAUGAGGAUCACCCAUGUGUCUGAUGUCAAGGAUAUGACUCUUCCUUCACAAAGUCAGAAGGUGAUAUCA
- apparent Kd [2, 7]: 66.2 nM
- apparent Kd [2, 8]: 12.8 nM

Sequence: GAACCGUUUGAGAAGGUACACAUUCAGGUCGGUACUGGACAUGAGGAUCACCCAUGUGCCGGUGGUAAGGAUAUCAGAUGAGCU
- apparent Kd [2, 9]: 10.5 nM
- apparent Kd [2, 10]: 10.4 nM

Sequence: GGCGACAUGAGGAUCACCCAUGUGACACCUCGAGGACCGGUACGGCCGCCACUCGUAACCUGCACUAUAGCUACCACGAUUAGCC
- apparent Kd ([2]; designed as: ON switch for tryptophan, no ligand): 193 nM
- apparent Kd ([2]; ligand present: tryptophan, designed as: ON switch for tryptophan): 42.4 nM

Sequence: GUGAUACAUGAGGAUCACCCAUGUUAAGGUCUUGCAGGAUAUCCAGAACUCGAGAUAGAUGGAGAAGGGCAUGCAU
- apparent Kd [2, 7]: 12.6 nM
- apparent Kd [2, 8]: 9.76 nM

Sequence: GAGUACUGGUUAGGGAGAAAUACAUGAGGAUCACCCAUGUCCAGAAGGAUUCAGUAAGUGCCGGAAUAGGAUAUGGAACUAAAA
- apparent Kd [2, 7]: 246 nM
- apparent Kd [2, 8]: 105 nM

Sequence: GCUAUAUCGUAGCUAACAUGAGGAUCACCCAUGUGAAGGAAGAGAAGGUGCAUCUAACAGACCCGCAAGGAUAUCUAGAUAAAG
- apparent Kd [2, 7]: 18.8 nM
- apparent Kd [2, 8]: 16.1 nM

Sequence: AAUGUACAUGAGGAUCACCCAUGUCGUCUACUUAGAGGAUAUGAUUGGUUACCCAGCUGAUCAGAAGGCUACCGUC
- apparent Kd [2, 7]: 14.1 nM
- apparent Kd [2, 8]: 11.9 nM

Sequence: CAACCACACAUAAGGCAAGGACAUGAGGAUCACCCAUGUGGUAGAAGGCAUCCUAAUGCGGACGAUGAGGAUAUACGACGUGCA
- apparent Kd [2, 9]: 75.5 nM
- apparent Kd [2, 10]: 50 nM

Sequence: CAGUAAGUAGGAUAUGUAUCAAGCUACAUGAGGAUCACCCAUGUGAACCCUAACAGCUGAACAGAAGGACUGUGUG
- apparent Kd [2, 9]: 156 nM
- apparent Kd [2, 10]: 198 nM

Sequence: AAAGAUUCCUGAACGCCGCAUACCGAUGAUACCAGCCAACGGAAAGGCCCUUGGCAGCAUUAAACAUGAGGAUCACCCAUGUCUA
- apparent Kd [2, 5]: 11.8 nM
- apparent Kd [2, 6]: 13.9 nM

Sequence: CCGCGACCUGAGAAGGGCUGCCAAGGGAGACACAUGAGGAUCACCCAUGUCGGGUGGUCCUGCUAGCAGGAUAUCAUCGCAGGA
- apparent Kd [2, 9]: 173 nM
- apparent Kd [2, 10]: 225 nM
